Experimental findings from ChEMBL document CHEMBL3046238, “Synthesis and biological activity evaluation of 1,2,3-thiadiazole derivatives as potential elicitors with highly systemic acquired resistance” (2009) are described below.

The source made the active and inactive calls. The rule behind the calls is not given here.

Common to all, as to format: functional
In one test the test system is Cytospora mali. The test is described as follows: Antifungal activity against Valsa mali assessed as growth inhibition at 50 ug/mL measured after 2 days post dose. Particulars: for inhibition of growth at 50 µg/mL: 48 h, read-out: GI.
The next test relates to Alternaria mali. As to the kind of experiment: Antifungal activity against Alternaria mali assessed as growth inhibition at 50 ug/mL measured after 2 days post dose. Particulars: for inhibition of growth at 50 µg/mL: 48 h, read-out: GI.
The subject of the next test is Sclerotinia sclerotiorum. As to the kind of experiment: Antifungal activity against Sclerotinia sclerotiorum assessed as growth inhibition at 50 ug/mL measured after 2 days post dose. The conditions noted are these: 48 h, read-out: GI.
The subject of a further test is Botrytis cinerea. As to the kind of experiment: Antifungal activity against Botryotinia fuckeliana assessed as growth inhibition at 50 ug/mL measured after 2 days post dose. The conditions noted are these: for inhibition of growth at 50 µg/mL: 48 h, read-out: GI.
A further test relates to Puccinia triticina. As to the kind of experiment: Antifungal activity against Puccinia triticina inoculated on 500 ug/mL compound pre-treated wheat plants with 3 to 5 leaves assessed as growth inhibition. In a few lines: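 Healthy wheat plants at the 3-5 leaf stage were sprayed with compound (500 μg/mL) and then inoculated with spores. Inhibition percentage was calculated against the corresponding spore stack.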

The next test relates to Alternaria solani. The test is described as follows: Antifungal activity against Alternaria solani assessed as growth inhibition at 50 ug/mL measured after 2 days post dose. The conditions noted are these: 48 h, read-out: GI.
In test [1] the test system is Fusarium oxysporum f. sp. vasinfectum. As to the kind of experiment: Antifungal activity against Fusarium oxysporum f. sp. vasinfectum assessed as growth inhibition at 50 ug/mL measured after 2 days post dose. The conditions noted are these: for inhibition of growth at 50 µg/mL: 48 h, read-out: GI.
Another test deals with Alternaria kikuchiana. As to the kind of experiment: Antifungal activity against Alternaria kikuchiana assessed as growth inhibition at 50 ug/mL measured after 2 days post dose. Particulars: for inhibition of growth at 50 µg/mL: 48 h, read-out: GI.
Test [2] relates to Colletotrichum gloeosporioides. The test is described as follows: Antifungal activity against Glomerella cingulata assessed as growth inhibition at 50 ug/mL measured after 2 days post dose. Particulars: for inhibition of growth at 50 µg/mL: 48 h, read-out: GI.
A further test relates to Colletotrichum lagenaria. As to the kind of experiment: Antifungal activity against Colletotrichum lagenaria assessed as growth inhibition at 50 ug/mL measured after 2 days post dose. The conditions noted are these: 48 h, read-out: GI.
A further test concerns Ustilaginoidea virens. The test is described as follows: Antifungal activity against Villosiclava virens assessed as growth inhibition at 50 ug/mL measured after 2 days post dose. Particulars: for inhibition of growth at 50 µg/mL: 48 h, read-out: GI.
Another test has as its system Fusarium graminearum. As to the kind of experiment: Antifungal activity against Fusarium graminearum assessed as growth inhibition at 50 ug/mL measured after 2 days post dose. The conditions noted are these: 48 h, read-out: GI. In short, it runs like this: (§1)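 Compound stock at 500 μg/mL in DMF, diluted with sterile water in the dish and mixed into potato dextrose agar before setting. A 4 mm diameter fungal plug is placed on the plate and cultured at 24-26 °C. Colony diameter is measured after 2 days.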

The test system of the next test is Phomopsis asparagi. As to the kind of experiment: Antifungal activity against Phomopsis asparagi assessed as growth inhibition at 50 ug/mL measured after 2 days post dose.
Another test relates to Mycosphaerella arachidis. As to the kind of experiment: Antifungal activity against Mycosphaerella arachidis assessed as growth inhibition at 50 ug/mL measured after 2 days post dose. The conditions noted are these: 48 h, read-out: GI.
In another test the test system is Fusarium oxysporum. As to the kind of experiment: Antifungal activity against Fusarium oxysporum assessed as growth inhibition at 50 ug/mL measured after 2 days post dose. Particulars: for inhibition of growth at 50 µg/mL: 48 h, read-out: GI.
Another test has as its system Fusarium fujikuroi. As to the kind of experiment: Antifungal activity against Fusarium fujikuroi assessed as growth inhibition at 50 ug/mL measured after 2 days post dose. The conditions noted are these: for inhibition of growth at 50 µg/mL: 48 h, read-out: GI.
For the next test, the system named is Tobacco mosaic virus. As to the kind of experiment: Induction of systemic acquired resistance against Tobacco mosaic virus (TMV) in tobacco plants exposed to 500 ug/mL compound through leaf spray followed by 7 days culture under green house conditions assessed as inhibition of viral growth in leaves infected with Tobacco mosaic virus (TMV) measured 72 hr post viral infection by half-leaf juice rubbing method. Also on record: scale not given: the % may be the effect or the level left. In a few lines:
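Tobacco plants received compound by leaf spray or by soil irrigation, with double-distilled water as CK. Newly grown leaves were then rub-inoculated with TMV (5.88×10-2 μg/mL), and plants were kept at 25 °C for 72 h. Lesions on inoculated leaves were counted. Inhibition = (CK−A)/CK×100 from mean lesion numbers versus control.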

The test system of another test is Ceratobasidium cereale. The test is described as follows: Antifungal activity against Ceratobasidium cereale assessed as growth inhibition at 50 ug/mL measured after 2 days post dose. The conditions noted are these: for inhibition of growth at 50 µg/mL: 48 h, read-out: GI.
In test [3] the test system is Botryosphaeria berengeriana. The test is described as follows: Antifungal activity against Botryosphaeria berengeriana assessed as growth inhibition at 50 ug/mL measured after 2 days post dose. Particulars: 48 h, read-out: GI.
For another test, the system named is Phytophthora infestans. As to the kind of experiment: Antifungal activity against Phytophthora infestans assessed as growth inhibition at 50 ug/mL measured after 2 days post dose. The conditions noted are these: for inhibition of growth at 50 µg/mL: 48 h, read-out: GI. In short, it runs like this:
as §1

Another test concerns Rhizoctonia solani. The test is described as follows: Antifungal activity against Rhizoctonia solani assessed as growth inhibition at 50 ug/mL measured after 2 days post dose. Particulars: for inhibition of growth at 50 µg/mL: 48 h, read-out: GI.

`COc1ccc(-c2csc(NC(=O)c3snnc3C)n2)cc1`: the inhibition of growth at 50 µg/mL with Cytospora mali stood at 8.7%; with Alternaria mali, 15.5%; in the test on Sclerotinia sclerotiorum, 5.6%; in the test with Alternaria solani, 4%; in test [1], 0%; in test [2], 4%. The inhibition of growth at 50 µg/mL came out at 5.9% in the test with Colletotrichum lagenaria; 25% with Fusarium graminearum; 14.3% with Mycosphaerella arachidis; 3.3% with Fusarium oxysporum; 10.5% in the test on Fusarium fujikuroi. The “growth inhibition (GI)” value with Botrytis cinerea, in the test on Alternaria kikuchiana, with Ustilaginoidea virens and in the test on Phomopsis asparagi was “inactive” each time. For the same molecule, the “growth inhibition (GI)” value in the test with Puccinia triticina turned out to be 45%. Also, the Activity with Tobacco mosaic virus is given as 35%.
Regarding `CCCCCCc1cnc(NC(=O)c2snnc2C)s1`, the inhibition of growth at 50 µg/mL in the test with Cytospora mali worked out at 31%; in the test on Sclerotinia sclerotiorum it was 71.4%; with Botrytis cinerea it was 25%; with Alternaria solani, 21%; in the test with Alternaria kikuchiana, 0%; in the test on Colletotrichum lagenaria, 26.7%. Besides, the inhibition of growth at 50 µg/mL was determined as 0% with Fusarium graminearum, 29.4% in the test on Mycosphaerella arachidis and 64.3% in the test on Fusarium fujikuroi. Besides, the “growth inhibition (GI)” value (in the test with Alternaria mali; in test [1]; in test [2]; in the test on Ustilaginoidea virens; in the test on Phomopsis asparagi; in the test with Fusarium oxysporum) was “inactive” throughout. Further, the Activity in the test on Tobacco mosaic virus came to 0%.
In the case of `COc1cccc(-c2nnc(-c3snnc3C)o2)c1`, the inhibition of growth at 50 µg/mL was found to be 41.2% in the test on Cytospora mali; 27.6% in the test with Alternaria mali; 23.5% in the test on Sclerotinia sclerotiorum; 13.8% in the test with Botrytis cinerea; 13.8% in the test with Ceratobasidium cereale; 33.3% in test [3]. In addition, the inhibition of growth at 50 µg/mL is 20% in the test on Phytophthora infestans; 0% in the test on Rhizoctonia solani; 11.7% in the test with Alternaria solani; 0% in test [1]; 0% in [2]; 0% with Ustilaginoidea virens. Also, the inhibition of growth at 50 µg/mL in the test on Fusarium graminearum came out at 31%; with Mycosphaerella arachidis, 17.6%; in the test on Fusarium oxysporum, 0%; with Fusarium fujikuroi, 17.2%. The “growth inhibition (GI)” value with Puccinia triticina was 39%. Besides, the Activity with Tobacco mosaic virus is reported as 0%.
In the case of `Cc1ccc(-c2nnc(-c3snnc3C)o2)s1`, the inhibition of growth at 50 µg/mL is 0% in the test with Cytospora mali; 38.9% in the test with Alternaria mali; 40.5% in the test on Sclerotinia sclerotiorum; 0% in the test with Botrytis cinerea; 0% in the test with Ceratobasidium cereale; 39.7% in [3]. For the same molecule, the inhibition of growth at 50 µg/mL in the test with Rhizoctonia solani was 0%; with Alternaria solani, 36.8%; in test [1], 0%; in test [2], 13.8%; in the test on Ustilaginoidea virens, 0%; in the test with Fusarium graminearum, 21.1%. For the same molecule, the inhibition of growth at 50 µg/mL in the test on Mycosphaerella arachidis turned out to be 9%; in the test with Fusarium oxysporum, 31.3%; in the test on Fusarium fujikuroi, 21.1%. For the same molecule, in the test with Puccinia triticina, the “growth inhibition (GI)” value came to 0%. Besides, in the test with Phytophthora infestans, the “growth inhibition (GI)” value is “inactive”. Moreover, the outcome in the test on Tobacco mosaic virus was inactive.
Turning to `CCc1cnc(NC(=O)c2snnc2C)s1`, the inhibition of growth at 50 µg/mL amounted to 61.1% in the test with Cytospora mali; 25% in the test with Alternaria mali; 3.3% with Sclerotinia sclerotiorum; 0% with Botrytis cinerea; 21% in the test with Alternaria solani; 5% in test [1]. The inhibition of growth at 50 µg/mL with Alternaria kikuchiana worked out at 43.8%; in test [2], 36.8%; in the test with Colletotrichum lagenaria, 26.7%; with Ustilaginoidea virens it was 50%; with Fusarium graminearum, 50%; with Phomopsis asparagi (48 h, read-out: GI), 31.3%. Further, the inhibition of growth at 50 µg/mL was determined as 35.7% in the test with Mycosphaerella arachidis, 53.3% in the test with Fusarium oxysporum and 0% in the test on Fusarium fujikuroi. Besides, the Activity in the test on Tobacco mosaic virus is 30%.
Regarding `Cc1nnsc1-c1nnc(-c2ccco2)o1`, the “growth inhibition (GI)” value (with Cytospora mali; in the test on Alternaria mali; in the test with Botrytis cinerea; in the test on Ceratobasidium cereale; with Rhizoctonia solani; in test [1]) was “inactive” in each case. Besides, the “growth inhibition (GI)” value in the test on Ustilaginoidea virens and in the test on Fusarium fujikuroi was “inactive” throughout. Further, the inhibition of growth at 50 µg/mL with Sclerotinia sclerotiorum was 0%; in [3] it was 38.9%; with Phytophthora infestans it was 0%; in the test on Alternaria solani, 53.6%; in test [2] it was 42.1%; with Fusarium graminearum, 22.2%. The inhibition of growth at 50 µg/mL in the test with Mycosphaerella arachidis was found to be 87.5%; in the test with Fusarium oxysporum it was 19.1%. Moreover, the “growth inhibition (GI)” value in the test on Puccinia triticina amounted to 0%. The Activity in the test with Tobacco mosaic virus was 0%.
In the case of `Cc1nnsc1-c1nnc(-c2ccc(=O)[nH]c2)o1`, the inhibition of growth at 50 µg/mL in the test with Cytospora mali was found to be 47.2%; with Alternaria mali, 27.3%; in the test with Sclerotinia sclerotiorum it was 53.6%; with Botrytis cinerea, 21.1%; with Ceratobasidium cereale, 13.8%; in test [3], 23.5%. Moreover, the inhibition of growth at 50 µg/mL in the test on Phytophthora infestans stood at 31%; in the test with Rhizoctonia solani, 44.4%; with Alternaria solani, 31%; in [1], 24.1%; in [2], 13.8%; with Ustilaginoidea virens it was 22.2%. For the same molecule, the inhibition of growth at 50 µg/mL came to 13.8% with Fusarium graminearum, 0% in the test with Mycosphaerella arachidis, 33.3% in the test with Fusarium oxysporum and 17.6% with Fusarium fujikuroi. Besides, in the test with Puccinia triticina, the “growth inhibition (GI)” value was “inactive”. The result with Tobacco mosaic virus was inactive.
For the molecule `CCCCCCCc1nnc(-c2snnc2C)o1`, the inhibition of growth at 50 µg/mL in the test on Cytospora mali stood at 0%; in the test with Alternaria mali, 38.9%; in the test with Sclerotinia sclerotiorum, 32.1%; with Botrytis cinerea it was 0%; with Ceratobasidium cereale it was 0%; in test [3] it was 25.4%. The inhibition of growth at 50 µg/mL was determined as 100% with Phytophthora infestans; 26.6% in the test on Rhizoctonia solani; 31.6% in the test on Alternaria solani; 0% in [1]; 42.1% in [2]; 0% with Ustilaginoidea virens. Besides, the inhibition of growth at 50 µg/mL with Fusarium graminearum was determined as 34.2%; with Mycosphaerella arachidis, 0%; with Fusarium oxysporum, 12.5%; in the test with Fusarium fujikuroi it was 21.1%. The “growth inhibition (GI)” value in the test with Puccinia triticina was determined as 83%. For the same molecule, the Activity with Tobacco mosaic virus is recorded as 0%.
With `Cc1nn(-c2ccccc2)nc1-c1nnc(-c2snnc2C)o1`, the inhibition of growth at 50 µg/mL in the test on Cytospora mali is 22.2%; in the test with Alternaria mali it was 31%; in the test on Sclerotinia sclerotiorum, 23.5%; in the test on Botrytis cinerea it was 41.4%; with Ceratobasidium cereale it was 37.9%; in [3], 44.4%. For the same molecule, the inhibition of growth at 50 µg/mL in the test with Rhizoctonia solani amounted to 0%; in the test with Alternaria solani it was 17.6%; in test [1], 0%; in test [2], 0%; with Ustilaginoidea virens, 0%; in the test with Fusarium graminearum, 31%. For the same molecule, the inhibition of growth at 50 µg/mL in the test on Mycosphaerella arachidis was 17.6%; in the test on Fusarium oxysporum, 0%; in the test on Fusarium fujikuroi it was 0%. Moreover, the “growth inhibition (GI)” value with Puccinia triticina was 0%. In addition, in the test on Phytophthora infestans, the “growth inhibition (GI)” value is “inactive”. Besides, in the test with Tobacco mosaic virus, the Activity is 10%.
